Screening results as filed in PubChem.
In the library only some 3.8% were active in any assay of this set; here they are far more common.
KCNK3 inh: human KCNK3 channel inhibition, primary screen; O14649; CHO-KCNK3 thallium flux, FluxOR fluorescence; active compounds read low; B-score at 10 µM; hit rate 0.84% among 340,000;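 active = B-score under library mean minus 4 SD, starting fluorescence ratio at most library mean plus 5 SD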;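 also: more negative B-score means stronger inhibition of thallium flux through KCNK3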
KCNQ1 pot: human KCNQ1 channel potentiation or activation | B-score at 10 µM | hit rate 0.35% among 310,000 | CHO-K1 KCNQ1, thallium flux FluxOR fluorescence; active compounds read high | P51787 | AID 2648;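 active = fluorescence ratio B-score, a plate-corrected score, at least three library SD, with initial intensity B-score within 5 SD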
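System: CHO-K1 cells stably expressing KCNQ1 / Medium: assay buffer for compound exposure, DMSO matched across wells / Reagent: thallium- and potassium-containing depolarizing buffer / Compound: one concentration, matched DMSO / Incubation: 20 min compound pretreatment at room temperature / Measured by: kinetic FluxOR fluorescence, 10 s baseline plus 110 s post-stimulus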
KCNQ1 inh: inhibitors of human KCNQ1 potassium channel | hit rate 1.3% among 310,000 | AID 2642 | P51787 | B-score at 10 µM | CHO-K1 KCNQ1, FluxOR thallium flux fluorescence; active compounds read high;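 active = compounds whose thallium flux B-score, printed positive for inhibition, exceeds three library SD while starting fluorescence stays within three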;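 also: channel opened by potassium depolarization with thallium stimulus after 20 min compound exposure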
hERG rescue: compounds protecting human hERG from proarrhythmic drug block. AID 1511. CHO-hERG, FluxOR thallium flux, dofetilide IC70 present. Q12809. hit rate 0.51% among 310,000. activation (rescue from dofetilide block), less the hit threshold, % at 10 µM;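 active = activation above the mean of controls blocked by dofetilide plus 5 SD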;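 also: thallium influx through hERG after potassium depolarization seen as dye fluorescence rise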
KCNK9 inh: human KCNK9 channel inhibition. Q9NPC2. HEK293 KCNK9, FluxOR thallium flux fluorescence; active compounds read low. B-score at 10 µM. hit rate 1.2% among 310,000. AID 488922;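 active = ratio B-score over 3 SD below the library mean, with starting fluorescence within 5 SD of its mean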;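 also: negative B-score means less thallium flux so channel inhibition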
Kir21 inh: inhibitors of mouse Kir2.1 inward-rectifier potassium channel; P35561; HEK293-Kir2.1, FluxOR thallium flux fluorescence; active compounds read low; B-score at 10 µM; hit rate 0.85% among 310,000; AID 1672;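 active = fluorescence ratio B-score at or below minus 3 SD of library scores, with starting-brightness B-score within 2 SD, cut at about -4.2 in these data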;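 also: channel flux triggered by added potassium and thallium sulfate stimulus; B-score of peak minus minimum fluorescence over baseline after thallium stimulus; more negative B-score means stronger Kir2.1 block with less thallium influx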
Target sequence (P35561 whole entry, looked up): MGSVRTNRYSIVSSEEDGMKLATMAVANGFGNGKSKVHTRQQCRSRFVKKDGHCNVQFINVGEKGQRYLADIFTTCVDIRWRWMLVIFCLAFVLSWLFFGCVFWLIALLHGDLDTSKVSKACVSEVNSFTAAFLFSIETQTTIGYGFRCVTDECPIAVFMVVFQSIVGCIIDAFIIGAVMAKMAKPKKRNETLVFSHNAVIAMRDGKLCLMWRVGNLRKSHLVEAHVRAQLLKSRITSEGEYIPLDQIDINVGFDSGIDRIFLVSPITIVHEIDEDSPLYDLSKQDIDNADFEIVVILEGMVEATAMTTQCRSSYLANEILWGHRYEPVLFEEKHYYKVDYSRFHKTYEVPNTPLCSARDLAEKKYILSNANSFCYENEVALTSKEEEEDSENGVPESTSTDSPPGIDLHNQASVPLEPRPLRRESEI
KCNK3 inh conf: human KCNK3 channel inhibition, confirmation assay; shares compounds with KCNK3 inh; ratio percent of control, % at 10 µM; CHO-KCNK3 thallium flux, FluxOR fluorescence; 0% buffer, 100% carvedilol maximal block; hit rate 99% among 2,400;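 active = ratio percent of control, averaged over triplicates, above buffer control mean plus 5 SD, cut at about 64% in these data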;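 also: ratio is the fluorescence rise from min to max over baseline after thallium stimulus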
KCNK3 noninduced: activity in cells without induced KCNK3 expression; shares compounds with KCNK3 inh; thallium flux ratio (lower = more inhibition) at 10 µM; non-induced KCNK3 parental cells, FluxOR thallium flux; active compounds read low; hit rate 40% among 2,400;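 active = thallium flux ratio, averaged over three wells, more than 5 SD below the buffer control mean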;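 also: host cells are CHO cells without KCNK3 induction; ratio is peak minus trough fluorescence over baseline then normalized to buffer controls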
The depositor's hits bear a star; i = inactive; / = not tested or not shown.

SMILES | KCNK3 inh | KCNQ1 pot | KCNQ1 inh | hERG rescue | KCNK9 inh | Kir21 inh | KCNK3 inh conf | KCNK3 noninduced
CCCSc1nc(NCc2ccco2)c2c3c(sc2n1)COC(C)(C)C3 | -9.56* | i | 6* | -11.5 | i | 0.41 | 108.0* | i
Cc1ccc(/C=C/c2nnc(-c3cccs3)o2)cc1 | -8.81* | i | i | -13.8 | i | 0.39 | 84.0* | i
COc1ccc(-c2ccc(C3C(C#N)=C(N)Oc4n[nH]c(C)c43)o2)cc1 (centres undefined) | -10.9* | i | i | -16.0 | i | 1.18 | 89.0* | i
CCCc1cc(C(=O)Nc2cc(OC)ccc2OC)cs1 | -10.4* | i | i | -3.5 | i | 1.9 | 130.0* | 0.155*
COc1ccc(/C=C/c2ccc3c(Br)ccc(O)c3n2)cc1 | i | i | i | -7.7 | i | -0.05 | / | /
CC(=O)c1ccc(OCC(=O)OCC(=O)Nc2sccc2C(N)=O)cc1 | i | / | / | / | / | / | / | /
CCN(C(=O)COC(=O)CSc1cc(C)c2ccccc2n1)c1ccccc1 | -9.6* | i | i | -15.1 | i | -1.1 | 97.3* | i
Cc1c(C(=O)N2CCN(c3ccc(C(F)(F)F)cn3)CC2)oc2ccccc12 | -11.5* | i | i | -7.3 | i | -0.38 | 135.3* | 0.148*
CCOc1cc(C(=S)N2CCOCC2)ccc1OC(=O)c1cccc(C)c1 | -9.1* | i | i | -2.5 | i | 1.07 | 113.7* | i
O=C(c1ccc(Cl)nc1)c1cccs1 | / | i | i | -4.7 | i | -0.08 | / | /
CCOC(=O)c1c(NC(=O)CCS(=O)(=O)c2ccccc2)sc2c1CCN(C(C)C)C2 | i | i | i | -6.2 | i | -1.39 | / | /
S=C1NCCc2ccc(Cl)cc2C1c1ccccc1Cl (centres undefined) | -11.1* | i | i | -5.7 | -6.73* | -0.84 | 123.0* | i
Cc1onc(-c2ccc(Cl)cc2Cl)c1-c1csc(COc2ccccc2)n1 | -9.64* | i | i | -4.1 | i | -0.45 | 100.7* | 0.15*
CC1=[N+](C)c2c(ccc3cccnc23)C1(C)C | -12* | / | / | / | / | / | 119.0* | i
CC(C)CN(C(=O)COC(=O)CCc1nc2ccccc2s1)c1c(N)n(Cc2ccccc2)c(=O)[nH]c1=O | i | i | i | -5.9 | i | -0.08 | / | /
COc1ccccc1CCNC(=O)c1nccnc1C(=O)O | i | i | i | -2.7 | i | 0.29 | / | /
c1ccc(CNc2ncnc3scc(-c4cccs4)c23)nc1 | -11.2* | i | i | -33.1 | i | -0.2 | 118.3* | i
CCOC(=O)C1=C(C)NC(C)=C(C(=O)OCC)C1C(=O)OCC(=O)N(C)C1CCS(=O)(=O)C1 (centres undefined) | i | i | i | -1.4 | i | 1.55 | / | /
CC(C)Nc1cc(C(C)(C)C)nc2c(-c3ccccc3)cnn12 | -10.3* | i | i | -13.1 | i | -0.54 | 81.7* | 0.142*
O=C(NC1CCN(Cc2ccccc2)CC1)c1ccccc1OCc1ccccc1 | -10.4* | i | i | -9.5 | i | -4.29* | 98.7* | i
Cc1cc(O)c(C(C)C)cc1NC(=O)Nc1cc(Cl)ccc1Cl | -11.8* | / | / | / | / | / | 114.3* | 0.159*
O=C(NCCS(=O)(=O)c1ccc(Br)cc1)c1ccccc1 | i | i | i | -1.7 | i | -1.63 | / | /
Cc1ccc(Oc2nnc(-c3ccc(C)cc3)c3ccccc23)cc1 | i | i | i | -6.5 | i | -0.47 | / | /
Cc1c(C(=O)Nc2ccccc2)cn2c(nc3ccccc32)c1C#N | i | i | i | -2.1 | i | -0.07 | / | /
CCOC(=O)c1cc(C#N)c(SCC(=O)c2cc(C#N)c(SC)nc2C)[nH]c1=O | -10.2* | i | i | -11.6 | i | -0.71 | 122.3* | 0.133*
SMILES | KCNK3 inh | KCNQ1 pot | KCNQ1 inh | hERG rescue | KCNK9 inh | Kir21 inh | KCNK3 inh conf | KCNK3 noninduced
CC(C)(C)[C@H]1COC(=O)CCCC/C=C\C[C@H](CC(=O)N(CCO)Cc2ccccc2)C(=O)N1 | i | / | / | / | / | / | / | /
COc1ccc(-c2csc(N(CC3CCCO3)C(=O)c3cccs3)n2)cc1 (centres undefined) | -9.97* | i | i | -14.2 | i | 0.13 | 116.7* | i
O=C(CSc1nc2ccccc2c(=O)n1Cc1ccco1)c1ccccc1 | -10.8* | i | i | 0.7 | i | -0.72 | 91.3* | i
Cc1cccc(/C(N)=N/OC(=O)c2cccc3ccccc23)c1 | -9.25* | i | i | -6.7 | i | 0.22 | 91.7* | i
COc1ccc(S(=O)(=O)N2CCCCCC2)cc1Br | i | i | i | -7.5 | i | -0.9 | / | /
CNC(=O)CSc1nnc(-c2ccccn2)n1Cc1ccco1 | i | i | i | -7.7 | i | -0.23 | / | /
Cc1ccc(NC(=O)CN(C)C(=O)C(C)OC(=O)c2ccccc2NCCO)cc1 (centres undefined) | i | i | i | -9.1 | i | -0.99 | / | /
CC(=O)OCCC(NS(=O)(=O)OCC(Cl)(Cl)Cl)c1ccccc1 (centres undefined) | i | i | i | -4.0 | i | -2.06 | / | /
COc1cccc(Nc2nnc(SCc3cc([N+](=O)[O-])cc4c3OCOC4)s2)c1 | i | i | i | -14.1 | i | -1.62 | / | /
Cc1ccc(S(=O)(=O)N(C)c2ccc(OC(=O)COc3ccccc3)cc2)cc1 | i | / | / | / | / | / | / | /
COc1cccc2cc(CC(=O)c3cc(C)ccc3C)c(=O)oc12 | -9.62* | i | i | -7.8 | i | 0.46 | 82.0* | i
CCn1c(SCc2cccc(OC)c2)nc2ccccc2c1=O | -10.5* | i | i | -14.5 | i | 1.12 | 128.0* | 0.126*
COCCC(=O)N1CCCC(C(=O)c2ccc3c4c(cccc24)CC3)C1 (centres undefined) | -11.1* | i | i | -7.7 | i | 0.57 | 85.7* | 0.152*
CCOc1cc(C(=S)N2CCOCC2)ccc1OC(=O)c1ccccc1 | -8.92* | i | i | -8.4 | i | -2.87 | 91.7* | i
CCOc1ccccc1NC(=O)[C@@H](NC(=O)c1ccccc1F)C(C)C | i | i | i | -2.5 | i | -0.2 | / | /
CCOC(=O)/C(=C\c1ccc(N2CCC(c3ccccc3)=N2)cc1)C(C)=O | -12.2* | / | / | / | / | / | 0.0 | i
CN(CC(=O)Nc1ccccc1Br)C(=O)C1CCN(C(=O)c2ccc(Cl)cc2)CC1 | i | i | i | -4.0 | i | -0.12 | / | /
